High-throughput results: PubChem BioAssay, Broad Institute
PDI turbidity – inhibitors of human PDI, primary screen, biochemical, turbidity, single point, plate reader; actives 0.052% (n = 350,000); inhibition, % at 10 µM; PDI insulin aggregation turbidity, A650, 90 min;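 active means mean inhibition across replicates of 30% or more, whatever share of single replicates reach that level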
SIRT5 inh – SIRT5 desuccinylase inhibitors, primary screen, biochemical, fluorescence imaging, single point, set 5 | NAD-dependent protein deacylase sirtuin-5, mitochondrial (Homo sapiens), Q9NXA8 | Purified SirT5, succinyl-peptide AMC, trypsin-coupled fluorescence | inhibition, % at 15 µM | actives 1.1% (n = 330,000); in the data active means inhibition above about 15%
GSIS activator – GLuc luminescence reporter in INS-1E cells, primary screen for activators of glucose-dependent secretion of insulin; INS-1E GLuc reporter insulin secretion, 2-3 h; activation, % at 16.6 µM; actives 0.61% (n = 370,000); AID 743287, 2014;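 active means lowest replicate activation of at least 40%, so every replicate reaches that level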;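 further: 0% = median of neutral control wells and 100% = median of IBMX positive control wells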
S100A4 MyoIIA – inhibitors of S100A4-myosin IIA peptide binding, primary screen, biochemical, fluorescence polarization, TAMRA-MyoIIA peptide; Protein S100-A4 (Homo sapiens), P26447; inhibition, % at 10.7 µM; actives 0.14% (n = 360,000);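 active means mean inhibition of at least 70% across replicates, with every replicate also reaching that level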
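assay system = human S100A4 monomer with TAMRA-labelled myosin IIA peptide | also added = labelled myosin peptide probe, 5 nM | incubation = 5 min between mix addition and reading | control set = DMSO and TFP controls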
ERp5 block – inhibitors of ERp5-driven insulin aggregation, primary screen, biochemical, turbidity, absorbance 650 nm, single point. Protein disulfide-isomerase A6 (Homo sapiens), Q15084. 90 min. inhibition, % at 9.99 µM. actives 0.05% (n = 350,000);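 active means mean replicate inhibition above about 25%, with every replicate also reaching it, limit read from the data, passing the limit was not always enough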
Target sequence (Q15084 whole entry, looked up): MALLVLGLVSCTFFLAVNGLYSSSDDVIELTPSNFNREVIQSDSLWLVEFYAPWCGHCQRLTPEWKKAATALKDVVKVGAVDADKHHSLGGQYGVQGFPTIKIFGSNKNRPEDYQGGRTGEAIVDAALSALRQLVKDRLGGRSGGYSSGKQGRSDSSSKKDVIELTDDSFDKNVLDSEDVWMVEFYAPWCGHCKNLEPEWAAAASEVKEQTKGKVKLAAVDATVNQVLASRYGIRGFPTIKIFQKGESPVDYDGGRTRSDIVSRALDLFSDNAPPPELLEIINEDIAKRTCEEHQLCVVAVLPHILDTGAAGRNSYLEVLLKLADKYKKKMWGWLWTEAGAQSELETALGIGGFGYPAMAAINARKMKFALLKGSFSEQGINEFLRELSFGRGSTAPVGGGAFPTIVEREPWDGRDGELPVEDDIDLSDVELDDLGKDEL
* marks the source's active call; other numbers are inactive results. Hits are enriched below; roughly 1.5% of the tested compounds scored in any of these assays.

For COc1ccc(-n2sc3ccc(F)cc3c2=O)cc1 the results were PDI turbidity -4, SIRT5 inh -7, GSIS activator 32, S100A4 MyoIIA 3 and ERp5 block 4.
C[C@H](CO)N1C[C@H](C)[C@H](CN(C)C)Oc2cc(C3=CCCC3)ccc2S1(=O)=O was read as SIRT5 inh 5, GSIS activator -8, S100A4 MyoIIA 98* and ERp5 block -4.
Screening C[C@@H]1CN([C@H](C)CO)C(=O)c2cc(NS(=O)(=O)c3cccs3)ccc2O[C@@H](C)CCCCO[C@H]1CN(C)CC1CC1 returned SIRT5 inh 2, GSIS activator 10, S100A4 MyoIIA -4 and ERp5 block 0.
COc1ccc(NC(=O)c2cc3c(Cl)nc4ccccc4c3s2)cc1OC was read as PDI turbidity -8, SIRT5 inh -2, GSIS activator 5, S100A4 MyoIIA 36 and ERp5 block -3.
`CO[C@H]1CN(C)C(=O)c2cc(NC(=O)Nc3cccc(F)c3)ccc2OC[C@@H](C)N(C(=O)C2CC2)C[C@H]1C` gave GSIS activator -16.
For CC(C)C[C@H](NC(=O)c1[nH]cnc1C(=O)N[C@@H](C)c1ccccc1)C(=O)OC(C)(C)C the results were PDI turbidity -4, GSIS activator 88*, S100A4 MyoIIA -5 and ERp5 block -1.
For C[C@@H]1CCCCO[C@H](CN(C)C(=O)CCCN(C)C)[C@@H](C)CN([C@@H](C)CO)C(=O)c2cc(NC(=O)Nc3cccc4ccccc34)ccc2O1 the results were SIRT5 inh 18*, GSIS activator -18, S100A4 MyoIIA 2 and ERp5 block 0.
For Cc1cccn2cc(CCNS(=O)(=O)c3cccs3)nc12 the results were PDI turbidity 0, SIRT5 inh 1, GSIS activator 42*, S100A4 MyoIIA 0 and ERp5 block -13.
Screening O=C(Nc1ncn[nH]1)c1ccc(Cl)c(Cl)c1 returned PDI turbidity 6, SIRT5 inh -2, GSIS activator 44*, S100A4 MyoIIA 2 and ERp5 block 2.
CCc1ccccc1C1C(=O)c2ccccc2C1=O was read as PDI turbidity -1, SIRT5 inh 10, GSIS activator 7, S100A4 MyoIIA 1 and ERp5 block 1.
`C[C@@H]1CN([C@@H](C)CO)C(=O)CCCn2cc(nn2)CO[C@H]1CN(C)C` gave GSIS activator 4.
For C1CCC(C(CC2CCCCN2)C2CCCCC2)CC1 (stereo not drawn) the results were PDI turbidity 1, SIRT5 inh -6, GSIS activator 104*, S100A4 MyoIIA 9 and ERp5 block -7.
Screening Cc1ccc(S(=O)(=O)N(CC(O)CN2CCOCC2)c2cccc([N+](=O)[O-])c2)cc1 (stereo not drawn) returned PDI turbidity -1, SIRT5 inh -6, GSIS activator 1, S100A4 MyoIIA 14 and ERp5 block 27*.
Screening C/C=C/c1ccc2c(c1)O[C@H](CN(C)C(=O)NC1CCCC1)[C@@H](C)CN([C@@H](C)CO)S2(=O)=O returned SIRT5 inh -2, GSIS activator 0, S100A4 MyoIIA 0 and ERp5 block 1.
`CC(C)CC#Cc1ccc2c(c1)O[C@H](CN(C)S(=O)(=O)c1cccc(F)c1)[C@@H](C)CN([C@H](C)CO)S2(=O)=O` gave SIRT5 inh 16*, GSIS activator -29, S100A4 MyoIIA 0 and ERp5 block 2.
Screening Cc1ccc(S(=O)(=O)Nc2ccc3c(c2)C(=O)N([C@@H](C)CO)C[C@@H](C)[C@H](CN(C)Cc2ccc(-c4ccccc4)cc2)O3)cc1 returned SIRT5 inh -4, GSIS activator -23, S100A4 MyoIIA 2 and ERp5 block -14.
